Reference: ChEMBL document CHEMBL5214894, “Biosynthetic Interrogation of Soil Metagenomes Reveals Metamarin, an Uncommon Cyclomarin Congener with Activity against Mycobacterium tuberculosis” (J Nat Prod, 2021)
Converted amounts (≈) assume the structure as drawn. The source made the active and inactive calls. The rule behind the calls is not given here.

Legend:
[1] = target: ATP-dependent Clp protease ATP-binding subunit ClpC1 (Mycobacterium tuberculosis) (UniProt P9WPC9); test: Induction of Mycobacterium tuberculosis H37Rv CIpc1 ATPase activity expressed in Escherichia coli BL21 (DE3) cells at 10 uM incubated for 1 hr by Biomol Green Reagent based assay
In short: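 His-tagged ClpC1, cloned from H37Rv DNA into pET28c and purified by Ni-NTA. Assay in 100 mM Tris, 200 mM KCl, 8 mM MgCl2, pH 7.5, with 1 μM ClpC1 and 100 μM ATP. Compound in DMSO at 0.1, 1.0 and 10 μM final. Incubated 1 h at 37 °C. Released phosphate detected with BIOMOL Green at OD620. Three independent experiments.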

[2] = test system: Micrococcus luteus; test: Antibacterial activity against Micrococcus luteus NRRL B-1018 assessed as inhibition of bacterial growth incubated for 16 hrs by broth micro dilution analysis; assay type: functional
In short: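 Broth microdilution in LB, triplicate. Overnight culture diluted 5000-fold; 100 μL added to 100 μL LB holding 2-fold serial dilutions, final 128 to 0.5 μg/mL. Rifampicin control. Static incubation at 37 °C for 16 h. MIC taken as the lowest concentration with no visible growth.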

[3] = test system: Mycobacterium tuberculosis; test: Antimycobacterial activity against Mycobacterium tuberculosis H37Rv assessed as bacterial growth inhibition incubated for 6 days by Alamar blue staining based assay; assay type: functional; details: 144 h, time 6 day
In short: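 Strains passaged at 37 °C in 7H9 with OADC, 0.2% glycerol and 0.02% tyloxapol to OD600 0.5–0.7, then diluted to OD600 0.005. Final test range 5 to 0.009 μg/mL. Rifampicin control. Incubated 6 days at 37 °C with 5% CO2. Tween 80 and Alamar Blue then added for 24 h. Absorbance read at 570 nm, normalized to 600 nm.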

[4] = test system: Mycolicibacterium smegmatis; test: Antibacterial activity against Mycobacterium smegmatis mc2 155 assessed as bacterial growth inhibition incubated for 48 hrs Alamar blue staining based assay; assay type: functional
In short: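 Culture grown 48 h at 37 °C, shaken in 7H9 with 0.2% glucose, 0.2% glycerol and 0.05% tyloxapol, then diluted to OD600 0.005. Added 1:1 to 2-fold serial dilutions, final 128 to 0.5 μg/mL. Rifampicin control. Static 48 h at 37 °C, then Alamar Blue for 24 h more. Wells staying blue by eye counted as inhibitory.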

[5] = test system: Mycobacterium tuberculosis; test: Induction of Mycobacterium tuberculosis CIpc1/P1/P2 proteolytic activity at 0.1 to 10 uM incubated upto 45 mins by FITC-casein fluorescence based assay; details: dose 0.1-10 µM
In short: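 FITC-casein 0.3 μM degraded by 1 μM ClpC1 with 2 μM ClpP1/P2 and 2 mM ATP. Buffer 100 mM Tris, 200 mM KCl, 8 mM MgCl2, pH 7.5. Compound in DMSO at 0.1, 1.0 and 10 μM. Change in fluorescence tracked relative to initial, which was set to 100. Triplicate.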

Chain of ATP-dependent Clp protease ATP-binding subunit ClpC1 (Mycobacterium tuberculosis) (P9WPC9 whole entry): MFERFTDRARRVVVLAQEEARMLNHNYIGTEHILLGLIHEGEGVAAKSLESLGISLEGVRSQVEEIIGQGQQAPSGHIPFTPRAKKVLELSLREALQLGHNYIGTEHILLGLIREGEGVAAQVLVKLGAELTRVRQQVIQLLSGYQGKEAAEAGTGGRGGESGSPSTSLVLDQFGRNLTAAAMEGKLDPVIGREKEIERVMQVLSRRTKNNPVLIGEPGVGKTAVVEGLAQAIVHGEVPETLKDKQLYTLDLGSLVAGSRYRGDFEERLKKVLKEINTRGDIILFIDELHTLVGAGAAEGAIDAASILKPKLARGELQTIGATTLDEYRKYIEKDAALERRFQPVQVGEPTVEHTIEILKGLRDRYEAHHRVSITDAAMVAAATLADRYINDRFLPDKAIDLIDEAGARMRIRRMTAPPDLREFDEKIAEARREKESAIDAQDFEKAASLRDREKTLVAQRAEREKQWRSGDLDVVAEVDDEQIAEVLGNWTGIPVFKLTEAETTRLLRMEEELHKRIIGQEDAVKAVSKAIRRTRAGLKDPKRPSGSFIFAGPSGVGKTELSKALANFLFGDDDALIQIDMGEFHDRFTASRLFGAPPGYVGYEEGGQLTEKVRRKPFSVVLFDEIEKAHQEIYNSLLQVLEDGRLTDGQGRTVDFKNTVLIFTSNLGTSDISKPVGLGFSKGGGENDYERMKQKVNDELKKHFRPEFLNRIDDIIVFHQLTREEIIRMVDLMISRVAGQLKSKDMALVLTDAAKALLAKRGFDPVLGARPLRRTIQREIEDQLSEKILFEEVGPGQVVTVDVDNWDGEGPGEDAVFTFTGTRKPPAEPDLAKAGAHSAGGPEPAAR

C=CC(C)(C)n1cc(C(O)C2NC(=O)[C@H](C(C)C)NC(=O)[C@H](CC(C)C)N(C)C(=O)[C@H](C(C)C)NC(=O)C(C(OC)c3ccccc3)NC(=O)[C@H](C(C)C)NC(=O)C(CC(C)CO)N(C)C2=O)c2ccccc21 (stereo not given in full) was tested, and the Activity [1] was “Active”, the MIC [2] was 8 mg/L (≈ 7.88 µM) and the MIC [3] was 0.16 mg/L (≈ 0.158 µM). The MIC [4] was 16 mg/L (≈ 15.8 µM) and the Activity [5] was “Active”.
